Activity calls are given as the source filed them. No cut-off for these calls is given here.
system: L6; assay: Cytotoxicity against rat L6 cells after 72 hrs by microplate fluorometry; assay type: cell-based; details: L6, 72 h
Method in brief: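 Rat skeletal myoblasts (L-6) run in the same Alamar Blue microplate format: MEM with 2-mercaptoethanol and 15% heat-inactivated horse serum, dilutions 90 to 0.123 µg/mL, 72 h at 37 °C in 5% CO₂. Alamar Blue for a further 2–4 h, fluorescence at ex 536 / em 588 nm as percent of control. Mefloquine standard.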

Structure (SMILES)	IC50 [µM]
CN1CCN(C23CC(NCCC(=O)N4CCCC4)C(C(c4ccccc4)C2)C(c2ccccc2)C3)CC1 (racemic)	21.4
CN1CCN(C23CCN(CCCN4CCCC4)C(C(c4ccccc4)C2)C(c2ccccc2)C3)CC1 (racemic)	43.5
CN1CCN(C23CC(NC(=O)CN4CCCCC4)C(C(c4ccccc4)C2)C(c2ccccc2)C3)CC1 (racemic)	22.1
CN1CCN(C23CCN(CCCN4CCCCC4)C(C(c4ccccc4)C2)C(c2ccccc2)C3)CC1 (racemic)	28.9
CN1CCN(C23CC(NC(=O)CCN4CCCC4)C(C(c4ccccc4)C2)C(c2ccccc2)C3)CC1 (racemic)	42.2
CCN(CC)C(=O)CNC1CC2(N3CCN(C)CC3)CC(c3ccccc3)C1C(c1ccccc1)C2 (racemic)	37.9
CN1CCN(C23CC(NC(=O)CN4CCCC4)C(C(c4ccccc4)C2)C(c2ccccc2)C3)CC1 (racemic)	27.8
CN1CCN(C23CC(NCCCN4CCCC4)C(C(c4ccccc4)C2)C(c2ccccc2)C3)CC1 (racemic)	22.6
CCN(CC)CCCN1CCC2(N3CCN(C)CC3)CC(c3ccccc3)C1C(c1ccccc1)C2 (racemic)	68.1
CN1CCN(C23CC(NC(=O)CCN4CCCCC4)C(C(c4ccccc4)C2)C(c2ccccc2)C3)CC1 (racemic)	15.3
CCN(CC)CC(=O)NC1CC2(N3CCN(C)CC3)CC(c3ccccc3)C1C(c1ccccc1)C2 (racemic)	26.4
CCN(CC)CCC(=O)NC1CC2(N3CCN(C)CC3)CC(c3ccccc3)C1C(c1ccccc1)C2 (racemic)	35.9

system: not listed separately; assay: Selectivity index, ratio of IC50 for rat L6 cells to IC50 for bloodstream form of Trypanosoma brucei rhodesiense STIB 900; assay type: toxicity, cell-based; details: read-out: Ratio IC50
Method in brief: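 Medium was MEM with 2-mercaptoethanol and 15% heat-inactivated horse serum, dilutions 90 to 0.123 µg/mL. Wells held 10^4 STIB 900 bloodstream forms or rat L-6 myoblasts. Dye was added for a further 2–4 h, then fluorescence read (ex 536/em 588 nm) as % of control. SI is L-6 IC50 over parasite IC50.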

Structure (SMILES)	selectivity ratio
CN1CCN(C23CC(NCCC(=O)N4CCCC4)C(C(c4ccccc4)C2)C(c2ccccc2)C3)CC1 (racemic)	42.9
CN1CCN(C23CCN(CCCN4CCCC4)C(C(c4ccccc4)C2)C(c2ccccc2)C3)CC1 (racemic)	16.8
CN1CCN(C23CC(NC(=O)CN4CCCCC4)C(C(c4ccccc4)C2)C(c2ccccc2)C3)CC1 (racemic)	235
CN1CCN(C23CCN(CCCN4CCCCC4)C(C(c4ccccc4)C2)C(c2ccccc2)C3)CC1 (racemic)	11.4
CN1CCN(C23CC(NC(=O)CCN4CCCC4)C(C(c4ccccc4)C2)C(c2ccccc2)C3)CC1 (racemic)	13.6
CCN(CC)C(=O)CNC1CC2(N3CCN(C)CC3)CC(c3ccccc3)C1C(c1ccccc1)C2 (racemic)	75.9
CN1CCN(C23CC(NC(=O)CN4CCCC4)C(C(c4ccccc4)C2)C(c2ccccc2)C3)CC1 (racemic)	111
CN1CCN(C23CC(NCCCN4CCCC4)C(C(c4ccccc4)C2)C(c2ccccc2)C3)CC1 (racemic)	14.1
CCN(CC)CCCN1CCC2(N3CCN(C)CC3)CC(c3ccccc3)C1C(c1ccccc1)C2 (racemic)	26.6
c1ccc(C2CC3(N4CCCCC4)CCN(CCCN4CCCCC4)C2C(c2ccccc2)C3)cc1 (racemic)	7.5
CN1CCN(C23CC(NC(=O)CCN4CCCCC4)C(C(c4ccccc4)C2)C(c2ccccc2)C3)CC1 (racemic)	12.1
c1ccc(C2CC3(N4CCCCC4)CC(NCCCN4CCCC4)C2C(c2ccccc2)C3)cc1 (racemic)	13.4
CCN(CC)CC(=O)NC1CC2(N3CCN(C)CC3)CC(c3ccccc3)C1C(c1ccccc1)C2 (racemic)	39.4
CCN(CC)CCC(=O)NC1CC2(N3CCN(C)CC3)CC(c3ccccc3)C1C(c1ccccc1)C2 (racemic)	15.7

system: Plasmodium berghei; assay: Antiprotozoal activity against Plasmodium berghei ANKA infected in NMRI mouse assessed as reduction in parasitemia at 50 mg/kg, ip qd for administered starting 4 h post-infection for 4 consecutive days; parameters: scale not given: the % may be the effect or the level left; details: route intraperitoneal

Structure (SMILES)	Activity [%]
CN1CCN(C23CCN(CCCN4CCCC4)C(C(c4ccccc4)C2)C(c2ccccc2)C3)CC1 (racemic)	0
CN1CCN(C23CCN(CCCN4CCCCC4)C(C(c4ccccc4)C2)C(c2ccccc2)C3)CC1 (racemic)	11
CCN(CC)CCCC(C)Nc1ccnc2cc(Cl)ccc12 (centres undefined) [CHLOROQUINE]	99.6
CCN(CC)CCCN1CCC2(N3CCN(C)CC3)CC(c3ccccc3)C1C(c1ccccc1)C2 (racemic)	17

system: Trypanosoma brucei rhodesiense; assay: Antiprotozoal activity against bloodstream form of Trypanosoma brucei rhodesiense STIB 900 infected in NMRI mouse assessed as reduction in parasitemia at 50 mg/kg, ip qd for administered 3 days post-inoculation for 4 consecutive days; assay type: functional, organism-based; parameters: dose 50 mg/kg; details: not given

Structure (SMILES)	Activity
CN1CCN(C23CC(NC(=O)CN4CCCCC4)C(C(c4ccccc4)C2)C(c2ccccc2)C3)CC1 (racemic)	inactive

system: Plasmodium falciparum; assay: Antiprotozoal activity against chloroquine- and pyrimethamine-resistant Plasmodium falciparum K1 after 48 hrs by [3H]-hypoxanthine incorporation assay; assay type: functional, organism-based; details: not given
Method in brief: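 Infected human red cells in RPMI 1640 with 5% Albumax, exposed to serial dilutions from 5 to 0.078 µg/mL for 48 h at 37 °C under reduced oxygen. [3H]-hypoxanthine (0.5 µCi/well) added, then a further 24 h. Cells harvested onto filters and scintillation counted as % of untreated control. IC50 taken from sigmoidal curves; duplicate, repeated once.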

Structure (SMILES)	IC50 [µM]
CN1CCN(C23CC(NCCC(=O)N4CCCC4)C(C(c4ccccc4)C2)C(c2ccccc2)C3)CC1 (racemic)	0.59
CN1CCN(C23CCN(CCCN4CCCC4)C(C(c4ccccc4)C2)C(c2ccccc2)C3)CC1 (racemic)	0.06
CN1CCN(C23CC(NC(=O)CN4CCCCC4)C(C(c4ccccc4)C2)C(c2ccccc2)C3)CC1 (racemic)	0.35
CN1CCN(C23CCN(CCCN4CCCCC4)C(C(c4ccccc4)C2)C(c2ccccc2)C3)CC1 (racemic)	0.05
CN1CCN(C23CC(NC(=O)CCN4CCCC4)C(C(c4ccccc4)C2)C(c2ccccc2)C3)CC1 (racemic)	0.55
CCN(CC)C(=O)CNC1CC2(N3CCN(C)CC3)CC(c3ccccc3)C1C(c1ccccc1)C2 (racemic)	1.16
CN1CCN(C23CC(NC(=O)CN4CCCC4)C(C(c4ccccc4)C2)C(c2ccccc2)C3)CC1 (racemic)	0.28
CN1CCN(C23CC(NCCCN4CCCC4)C(C(c4ccccc4)C2)C(c2ccccc2)C3)CC1 (racemic)	0.67
C[C@@H]1CC[C@H]2[C@@H](C)C(=O)O[C@@H]3O[C@@]4(C)CC[C@@H]1[C@]32OO4 [ARTEMISININ]	0.0064
CCN(CC)CCCN1CCC2(N3CCN(C)CC3)CC(c3ccccc3)C1C(c1ccccc1)C2 (racemic)	0.06
CN1CCN(C23CC(NC(=O)CCN4CCCCC4)C(C(c4ccccc4)C2)C(c2ccccc2)C3)CC1 (racemic)	0.23
CCN(CC)CC(=O)NC1CC2(N3CCN(C)CC3)CC(c3ccccc3)C1C(c1ccccc1)C2 (racemic)	0.37
CCN(CC)CCC(=O)NC1CC2(N3CCN(C)CC3)CC(c3ccccc3)C1C(c1ccccc1)C2 (racemic)	0.67

system: Trypanosoma brucei rhodesiense; assay: Antiprotozoal activity against bloodstream form of Trypanosoma brucei rhodesiense STIB 900 after 72 hrs by microplate fluorometry; assay type: functional, organism-based; details: STIB 900, 72 h
Method in brief: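 Bloodstream forms (10⁴/well) in MEM with 2-mercaptoethanol and 15% heat-inactivated horse serum, serial dilutions 90 to 0.123 µg/mL, 72 h at 37 °C under 5% CO₂. Alamar Blue added for a further 2–4 h. Fluorescence read at ex 536 / em 588 nm and expressed as percent of control. Melarsoprol standard.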

Structure (SMILES)	IC50 [µM]
CN1CCN(C23CC(NCCC(=O)N4CCCC4)C(C(c4ccccc4)C2)C(c2ccccc2)C3)CC1 (racemic)	0.5
CN1CCN(C23CCN(CCCN4CCCC4)C(C(c4ccccc4)C2)C(c2ccccc2)C3)CC1 (racemic)	2.59
CN1CCN(C23CC(NC(=O)CN4CCCCC4)C(C(c4ccccc4)C2)C(c2ccccc2)C3)CC1 (racemic)	0.094
CN1CCN(C23CCN(CCCN4CCCCC4)C(C(c4ccccc4)C2)C(c2ccccc2)C3)CC1 (racemic)	2.54
CN1CCN(C23CC(NC(=O)CCN4CCCC4)C(C(c4ccccc4)C2)C(c2ccccc2)C3)CC1 (racemic)	3.1
CCN(CC)C(=O)CNC1CC2(N3CCN(C)CC3)CC(c3ccccc3)C1C(c1ccccc1)C2 (racemic)	0.5
CN1CCN(C23CC(NC(=O)CN4CCCC4)C(C(c4ccccc4)C2)C(c2ccccc2)C3)CC1 (racemic)	0.25
CN1CCN(C23CC(NCCCN4CCCC4)C(C(c4ccccc4)C2)C(c2ccccc2)C3)CC1 (racemic)	1.61
CCN(CC)CCCN1CCC2(N3CCN(C)CC3)CC(c3ccccc3)C1C(c1ccccc1)C2 (racemic)	2.56
CN1CCN(C23CC(NC(=O)CCN4CCCCC4)C(C(c4ccccc4)C2)C(c2ccccc2)C3)CC1 (racemic)	1.27
c1ccc(C2CC3(N4CCCCC4)CC(NCCCN4CCCC4)C2C(c2ccccc2)C3)cc1 (racemic)	2.02
CCN(CC)CC(=O)NC1CC2(N3CCN(C)CC3)CC(c3ccccc3)C1C(c1ccccc1)C2 (racemic)	0.67
CCN(CC)CCC(=O)NC1CC2(N3CCN(C)CC3)CC(c3ccccc3)C1C(c1ccccc1)C2 (racemic)	2.29

system: Plasmodium berghei; assay: Antiprotozoal activity against bloodstream form of Plasmodium berghei ANKA infected in NMRI mouse assessed as mean survival time at 50 mg/kg, ip qd for administered starting 4 h post-infection for 4 consecutive days (reference value: 6 to 7 days); details: route intraperitoneal

Structure (SMILES)	Time [days]
CN1CCN(C23CCN(CCCN4CCCC4)C(C(c4ccccc4)C2)C(c2ccccc2)C3)CC1 (racemic)	4
CN1CCN(C23CCN(CCCN4CCCCC4)C(C(c4ccccc4)C2)C(c2ccccc2)C3)CC1 (racemic)	4
CCN(CC)CCCC(C)Nc1ccnc2cc(Cl)ccc12 (centres undefined) [CHLOROQUINE]	20
CCN(CC)CCCN1CCC2(N3CCN(C)CC3)CC(c3ccccc3)C1C(c1ccccc1)C2 (racemic)	4

system: not listed separately; assay: Selectivity index, ratio of IC50 for rat L6 cells to IC50 for chloroquine- and pyrimethamine-resistant Plasmodium falciparum K1; assay type: toxicity, cell-based; details: L6 cells versus Plasmodium falciparum K1, read-out: Ratio IC50
Method in brief: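 The L-6 IC50 comes from the 72 h Alamar Blue assay on rat myoblasts (MEM, 15% horse serum, 90–0.123 µg/mL). The K1 IC50 comes from [3H]-hypoxanthine uptake by infected human red cells: 48 h exposure to 5–0.078 µg/mL, then 24 h with label. SI is L-6 IC50 over K1 IC50.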

Structure (SMILES)	selectivity ratio
CN1CCN(C23CC(NCCC(=O)N4CCCC4)C(C(c4ccccc4)C2)C(c2ccccc2)C3)CC1 (racemic)	36.4
CN1CCN(C23CCN(CCCN4CCCC4)C(C(c4ccccc4)C2)C(c2ccccc2)C3)CC1 (racemic)	726
CN1CCN(C23CC(NC(=O)CN4CCCCC4)C(C(c4ccccc4)C2)C(c2ccccc2)C3)CC1 (racemic)	63.2
CN1CCN(C23CCN(CCCN4CCCCC4)C(C(c4ccccc4)C2)C(c2ccccc2)C3)CC1 (racemic)	577
CN1CCN(C23CC(NC(=O)CCN4CCCC4)C(C(c4ccccc4)C2)C(c2ccccc2)C3)CC1 (racemic)	76.7
CCN(CC)C(=O)CNC1CC2(N3CCN(C)CC3)CC(c3ccccc3)C1C(c1ccccc1)C2 (racemic)	32.7
CN1CCN(C23CC(NC(=O)CN4CCCC4)C(C(c4ccccc4)C2)C(c2ccccc2)C3)CC1 (racemic)	99.3
CN1CCN(C23CC(NCCCN4CCCC4)C(C(c4ccccc4)C2)C(c2ccccc2)C3)CC1 (racemic)	33.8
C[C@@H]1CC[C@H]2[C@@H](C)C(=O)O[C@@H]3O[C@@]4(C)CC[C@@H]1[C@]32OO4 [ARTEMISININ]	70.4
CCN(CC)CCCN1CCC2(N3CCN(C)CC3)CC(c3ccccc3)C1C(c1ccccc1)C2 (racemic)	1140
CN1CCN(C23CC(NC(=O)CCN4CCCCC4)C(C(c4ccccc4)C2)C(c2ccccc2)C3)CC1 (racemic)	66.7
CCN(CC)CC(=O)NC1CC2(N3CCN(C)CC3)CC(c3ccccc3)C1C(c1ccccc1)C2 (racemic)	71.3
CCN(CC)CCC(=O)NC1CC2(N3CCN(C)CC3)CC(c3ccccc3)C1C(c1ccccc1)C2 (racemic)	53.6
